Measurements published in ChEMBL document CHEMBL1132437, “Synthesis and antimicrobial activity of 4H-4-oxoquinolizine derivatives: consequences of structural modification at the C-8 position” (1999).
Converted amounts (≈) assume the structure as drawn.

Columns and labels:
[1] = tested on: Escherichia coli; experiment: In vitro antibacterial activity against gram negative Escherichia coli KNK 437; format: functional
Outline: (§1)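 Agar dilution MIC determination following the National Committee for Clinical Laboratory Standards recommendations.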

[2] = tested on: Staphylococcus aureus; experiment: In vitro antibacterial activity against gram-positive Staphylococcus aureus NCTC 10649M; format: functional; conditions: Staphylococcus aureus, NCTC 10649; read-out: MIC; outline: as §1
[3] = tested on: Mus musculus; experiment: (§2) In vivo efficacy against Pseudomonas aeruginosa 5007 in mouse protection test after subcutaneous administration; format: functional; conditions: sc
Outline: (§3)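 Mouse protection model: mice infected intravenously with 100-fold LD50 of the organism. Compound given by subcutaneous injection or oral gavage at 1 and 5 h after infection, over a dose range. Deaths tracked for 7 days post-inoculation. ED50 is the dose giving 50% survival of treated mice over the trial.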

[4] = tested on: Enterococcus faecium; experiment: In vitro antibacterial activity against gram-positive Enterococcus faecium ATCC 8043; format: functional; outline: as §1
[5] = tested on: Staphylococcus aureus; experiment: In vivo efficacy against Staphylococcus aureus NCTC 10649M in mouse; format: functional; conditions: Staphylococcus aureus; read-out: ED50; outline: as §3
[6] = tested on: Escherichia coli; experiment: In vivo efficacy against Escherichia coli JUHL in mouse protection test after subcutaneous administration; format: functional; outline: as §3
[7] = tested on: Streptococcus pyogenes; experiment: In vitro antibacterial activity against gram positive Streptococcus pyogenes 930; format: functional; conditions: Streptococcus pyogenes; read-out: MIC; outline: as §1
[8] = tested on: Pseudomonas aeruginosa; experiment: In vitro antibacterial activity against gram negative P. aeruginosa DPHP 5263; format: functional; conditions: Pseudomonas aeruginosa, DPHP 5263; read-out: MIC; outline: as §1
[9] = tested on: Pseudomonas aeruginosa; experiment: In vitro antibacterial activity against Gram-negative Pseudomonas aeruginosa 5007; format: functional; conditions: Pseudomonas aeruginosa; read-out: MIC; outline: as §1
[10] = tested on: Burkholderia cepacia; experiment: In vitro antibacterial activity against gram negative Pseudomonas cepacia 2961; format: functional; outline: as §1
[11] = tested on: Streptococcus pneumoniae; experiment: In vivo efficacy against Streptococcus pneumoniae ATCC 6303 in mouse protection test after s.c. administration.; format: functional; conditions: Streptococcus pneumoniae, sc; read-out: ED50; outline: as §3
[12] = tested on: Staphylococcus aureus; experiment: In vitro antibacterial activity against gram-positive Staphylococcus aureus 1775; format: functional; outline: as §1
[13] = tested on: Staphylococcus aureus; experiment: In vivo efficacy against Staphylococcus aureus NCTC 10649M in mouse protection test after p.o. administration.; format: functional; conditions: Staphylococcus aureus, po; read-out: ED50; outline: as §3
[14] = tested on: Escherichia coli; experiment: In vivo efficacy against Escherichia coli JUHL in mouse protection test after p.o. administration.; format: functional; conditions: Escherichia coli, po; read-out: ED50; outline: as §3
[15] = tested on: Pseudomonas aeruginosa; experiment: as §2; format: functional; outline: as §3
[16] = tested on: Mus musculus; experiment: (§4) In vivo efficacy against Pseudomonas aeruginosa 5007 in mouse protection test after administration by oral gavage; format: functional; outline: as §3
[17] = tested on: Pseudomonas aeruginosa; experiment: as §4; format: functional; outline: as §3
[18] = tested on: Mus musculus; experiment: n vivo efficacy against Streptococcus pneumoniae ATCC 6303 in mouse protection test after administration by oral gavage; format: functional; outline: as §3
[19] = tested on: Mus musculus; experiment: In vivo efficacy against Staphylococcus aureus NCTC 10649M in mouse protection test after subcutaneous administration.; format: functional; conditions: sc; outline: as §3
[20] = tested on: Mus musculus; experiment: IIn vivo efficacy against Streptococcus pneumoniae ATCC 6303 in mouse protection test after administration by oral gavage; format: functional; outline: as §3
[21] = tested on: Mus musculus; experiment: InIn vivo efficacy against Escherichia coli JUHL in mouse protection test after administration by oral gavage; format: functional; outline: as §3
[22] = tested on: Streptococcus pyogenes; experiment: In vitro antibacterial activity against Streptococcus pyogenes 930 an erythromycin-resistant; format: functional
Outline: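 MIC by agar dilution following National Committee for Clinical Laboratory Standards recommendations. P. cepacia 2961 is a ciprofloxacin-resistant strain; S. pyogenes 930 is erythromycin-resistant.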

[23] = tested on: Mus musculus; experiment: In vivo efficacy against Streptococcus pneumoniae ATCC 6303 in mouse protection test after subcutaneous administration; format: functional; conditions: sc; outline: as §3
[24] = tested on: Mus musculus; experiment: In vivo efficacy against Staphylococcus aureus NCTC 10649M in mouse protection test after administration by oral gavage; format: functional
[25] = tested on: Pseudomonas aeruginosa; experiment: Not Plasmodium species; format: functional
[26] = tested on: Mus musculus; experiment: In vivo efficacy against Streptococcus pneumoniae ATCC 6303 in mouse protection test after administration by oral gavage; format: functional; outline: as §3
[27] = tested on: Mus musculus; experiment: IIn vivo efficacy against Escherichia coli JUHL in mouse protection test after by oral gavage; format: functional; outline: as §3
[28] = tested on: Mus musculus; experiment: In vivo efficacy against Streptococcus pneumoniae ATCC 6303 in mouse protection test after administration by oral gavage.; format: functional; outline: as §3
[29] = tested on: Mus musculus; experiment: In vivo efficacy against Escherichia coli JUHL in mouse protection test after administration by oral gavage.; format: functional; outline: as §3
[30] = tested on: Mus musculus; experiment: In vivo efficacy against Staphylococcus aureus NCTC 10649M in mouse protection test after administration by subcutaneous administration; format: functional; conditions: sc; outline: as §3
[31] = tested on: Staphylococcus aureus; experiment: In vitro antibacterial activity against gram-positive Staphylococcus aureus NCTC 10649M
[32] = Escherichia coli, read-out: MIC
[33] = Enterococcus faecium, ATCC 8043, read-out: MIC
[34] = Escherichia coli, sc, read-out: ED50
[35] = Burkholderia cepacia, read-out: MIC
[36] = Staphylococcus aureus, read-out: MIC
[37] = Pseudomonas aeruginosa, sc, read-out: ED50
[38] = Pseudomonas aeruginosa, po, read-out: ED50

SMILES | MIC [1, 32] [µg/mL] | MIC [2] [µg/mL] | MIC [4, 33] [µg/mL] | ED50 [5] [mg/kg] | ED50 [6, 34] [mg/kg] | MIC [7] [µg/mL] | MIC [8] [µg/mL] | MIC [9] [µg/mL] | MIC [10, 35] [µg/mL] | ED50 [11] [mg/kg] | MIC [12, 36] [µg/mL] | ED50 [13] [mg/kg] | ED50 [14] [mg/kg] | ED50 [15, 37] [mg/kg] | ED50 [17, 38] [mg/kg] | other results
Cc1c(N2CCC[C@H](NC3CC3)C2)c(F)cn2c(=O)c(C(=O)O)cc(C3CC3)c12 | 0.05 (≈ 0.125 µM) | 0.01 (≈ 0.025 µM) | 0.1 (≈ 0.25 µM) | 0.8 | > 5 | 0.02 (≈ 0.0501 µM) | 3.1 (≈ 7.76 µM) | 0.2 (≈ 0.501 µM) | 0.78 (≈ 1.95 µM) | 4.3 | 0.39 (≈ 0.976 µM) | – | – | – | – | ED50 [3]: > 32 mg/kg
CCCN[C@H]1CCN(c2c(F)cn3c(=O)c(C(=O)O)cc(C4CC4)c3c2C)C1 | 0.2 (≈ 0.516 µM) | 0.1 (≈ 0.258 µM) | 0.39 (≈ 1.01 µM) | 4.3 | 1.1 | 0.2 (≈ 0.516 µM) | 12.5 (≈ 32.3 µM) | 1.56 (≈ 4.03 µM) | 3.1 (≈ 8 µM) | – | 1.56 (≈ 4.03 µM) | 25.4 | > 10 | > 8 | – | ED50 [16]: > 50 mg/kg
Cc1c(N2CC[C@H](NCCF)C2)c(F)cn2c(=O)c(C(=O)O)cc(C3CC3)c12 | 0.2 (≈ 0.511 µM) | 0.01 (≈ 0.0255 µM) | 0.1 (≈ 0.255 µM) | 1.1 | 4.9 | 0.1 (≈ 0.255 µM) | 12.5 (≈ 31.9 µM) | 0.78 (≈ 1.99 µM) | 3.1 (≈ 7.92 µM) | – | 0.39 (≈ 0.996 µM) | 7.5 | 17.2 | > 32 | > 50 | ED50 [18]: 9.9 mg/kg
Cc1c(N2C[C@H]3CCN[C@H]3C2)c(F)cn2c(=O)c(C(=O)O)cc(C3CC3)c12 | 0.39 (≈ 1.05 µM) | 0.1 (≈ 0.269 µM) | 0.2 (≈ 0.538 µM) | – | 0.8 | – | 0.62 (≈ 1.67 µM) | – | 0.78 (≈ 2.1 µM) | 2.3 | 6.2 (≈ 16.7 µM) | 5 | – | 18 | > 50 | ED50 [19]: 1.5 mg/kg; ED50 [20]: 11.2 mg/kg; ED50 [21]: 10 mg/kg
Cc1c(N2C[C@@H](C)[C@H](N)C2)c(F)cn2c(=O)c(C(=O)O)cc(C3CC3)c12 | 0.05 (≈ 0.139 µM) | 0.02 (≈ 0.0556 µM) | 0.05 (≈ 0.139 µM) | – | – | – | 1.56 (≈ 4.34 µM) | 0.2 (≈ 0.556 µM) | 0.78 (≈ 2.17 µM) | – | 0.78 (≈ 2.17 µM) | – | – | – | – | MIC [22]: 0.05 µg/mL (≈ 0.139 µM)
O=C(O)c1cn(C2CC2)c2cc(N3CCNCC3)c(F)cc2c1=O [CIPROFLOXACIN] | – | 0.39 (≈ 1.18 µM) | 0.39 (≈ 1.18 µM) | 3.6 | 0.2 | – | – | – | 6.2 (≈ 18.7 µM) | – | > 100 | – | 1.3 | 2.4 | 20 | ED50 [23]: 37.4 mg/kg; ED50 [24]: 25 mg/kg; MIC [25]: 0.1 µg/mL (≈ 0.302 µM); ED50 [26]: > 100 mg/kg
CN[C@@H]1CN(c2c(F)cn3c(=O)c(C(=O)O)cc(C4CC4)c3c2C)C[C@@H]1C | 0.1 (≈ 0.268 µM) | 0.02 (≈ 0.0536 µM) | 0.1 (≈ 0.268 µM) | 1.3 | 0.5 | 0.1 (≈ 0.268 µM) | 6.1 (≈ 16.3 µM) | 0.39 (≈ 1.04 µM) | 1.56 (≈ 4.18 µM) | – | 0.39 (≈ 1.04 µM) | – | – | – | – | ED50 [27]: 2.7 mg/kg
CCN[C@H]1CCN(c2c(F)cn3c(=O)c(C(=O)O)cc(C4CC4)c3c2C)C1 | 0.2 (≈ 0.536 µM) | 0.05 (≈ 0.134 µM) | 0.1 (≈ 0.268 µM) | 1 | 0.6 | 0.1 (≈ 0.268 µM) | 6.2 (≈ 16.6 µM) | 0.39 (≈ 1.04 µM) | 3.1 (≈ 8.3 µM) | 2.9 | 1.56 (≈ 4.18 µM) | 7.7 | – | > 8 | – | ED50 [28]: 7.9 mg/kg; ED50 [16]: > 50 mg/kg; ED50 [29]: 3 mg/kg
Cc1c(N2C[C@@H]3CCN[C@@H]3C2)c(F)cn2c(=O)c(C(=O)O)cc(C3CC3)c12 (stereo in doubt) | – | – | – | – | – | – | – | – | – | – | – | 1.5 | 1.1 | – | – | MIC [1]: 0.1 µg/mL (≈ 0.269 µM); ED50 [15]: 5 mg/kg; ED50 [30]: 0.6 mg/kg; MIC [4]: 0.1 µg/mL (≈ 0.269 µM); ED50 [6]: 0.5 mg/kg; ED50 [17]: 17.9 mg/kg; MIC [10]: 0.78 µg/mL (≈ 2.1 µM); MIC [31]: 0.05 µg/mL (≈ 0.135 µM); MIC [12]: 3.1 µg/mL (≈ 8.35 µM)
